According to ChEMBL document CHEMBL5532753, “Bipyraloxifene - a modified raloxifene vector against triple-negative breast cancer” (RSC Med Chem, 2024):
Activity calls are given as the source filed them. The rule behind the calls is not given here.

Legend:
[1] = system: MDA-MB-361; test: Antiproliferative activity against human MDA-MB-361 cells assessed as reduction in cell viability by measuring number of adherent cells incubated for 72 hrs by crystal violet staining based assay; assay type: functional; details: MDA-MB-361, 72 h
Method in brief: (§1)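 Adherent tumour lines grown in HEPES-buffered RPMI-1640 with 10% heat-inactivated FCS, 2 mM L-glutamine, 0.01% sodium pyruvate, penicillin/streptomycin, 37 °C, 5% CO2. Seeding per well: MCF-7 7 × 10³, MDA-MB-231 4 × 10³, MDA-MB-361 6 × 10³, U251 2 × 10³. Cells seeded overnight, then exposed to a dose range for 72 h from 20 mM DMSO stocks diluted in medium. Washed, fixed, read by MTT or CV. IC50 given as mean ± SD of at least three independent experiments.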

[2] = Cytotoxicity against mouse Peritoneal exudate cell assessed as reduction in cell viability by measuring number of adherent cells incubated for 72 hrs by crystal violet staining based assay; assay type: toxicity
Method in brief: (§2)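 Mouse peritoneal exudate cells were exposed to a dose range for 72 h, and viability was read by MTT (mitochondrial respiration) or CV (adherent cells). Compounds came from 20 mM DMSO stocks diluted in medium. IC50 given as mean ± SD.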

[3] = Cytotoxicity against mouse Peritoneal exudate cell assessed as reduction in cell viability by measuring total mitochondrial respiration incubated for 72 hrs by MTT assay; assay type: toxicity, cell-based; details: peritoneal exudate cells; method in brief: as §2
[4] = system: MDA-MB-231; test: Induction of apoptosis in human MDA-MB-231 cells assessed as caspase activation incubated for 72 hrs by Apostat staining based flow cytometry analysis; assay type: functional, cell-based
[5] = system: MDA-MB-231; test: Induction of apoptosis in human MDA-MB-231 cells assessed as late apoptotic cells at IC50 concentration incubated for 72 hrs by Annexin V/propidium iodide staining based flow cytometry analysis (reference value: 3.19 %); assay type: functional
[6] = system: MDA-MB-361; test: Antiproliferative activity against human MDA-MB-361 cells assessed as reduction in cell viability by measuring total mitochondrial respiration incubated for 72 hrs by MTT assay; assay type: functional, cell-based; details: MDA-MB-361, 72 h; method in brief: as §1
[7] = system: MDA-MB-231; test: Induction of apoptosis in human MDA-MB-231 cells assessed as abnormal cell size incubated for 72 hrs by propidium iodide staining based fluorescence microscopy analysis; assay type: functional
[8] = system: MDA-MB-231; test: Induction of apoptosis in human MDA-MB-231 cells assessed as necrotic cells at IC50 concentration incubated for 72 hrs by Annexin V/propidium iodide staining based flow cytometry analysis (reference value: 1.11 %); assay type: functional
[9] = system: MDA-MB-231; test: Induction of RNS production in human MDA-MB-231 cells assessed as oxidative burst incubated for 72 hrs by DHR staining based flow cytometry analysis; assay type: functional, cell-based
Method in brief: (§3)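 MDA-MB-231 cells were treated for 72 h, then pre-stained with 1 µM dihydrorhodamine 123 for 20 min at 37 °C. After PBS washing and trypsinisation, ROS/RNS were read by flow cytometry.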

[10] = system: MDA-MB-231; test: Induction of apoptosis in human MDA-MB-231 cells assessed as chromatin condensation incubated for 72 hrs by propidium iodide staining based fluorescence microscopy analysis; assay type: functional, cell-based
[11] = system: MDA-MB-231; test: Induction of autophagy in human MDA-MB-231 cells assessed as increase in granularity of the cellular cytoplasm at IC50 concentration incubated for 72 hrs by flow cytometric analysis
[12] = system: MDA-MB-231; test: Antiproliferative activity against human MDA-MB-231 cells assessed as reduction in cell viability by measuring total mitochondrial respiration incubated for 72 hrs by MTT assay; assay type: functional, cell-based; details: MDA-MB-231, 72 h; method in brief: as §1
[13] = system: MDA-MB-231; test: Induction of apoptosis in human MDA-MB-231 cells assessed as increase in cell nuclei incubated for 72 hrs by propidium iodide staining based fluorescence microscopy analysis; assay type: functional
[14] = system: U-251; test: Antiproliferative activity against human U-251 cells assessed as reduction in cell viability by measuring total mitochondrial respiration incubated for 72 hrs by MTT assay; assay type: functional, cell-based; details: U-251, 72 h; method in brief: as §1
[15] = system: MDA-MB-231; test: Antiproliferative activity against human MDA-MB-231 cells assessed as reduction in cell viability by measuring number of adherent cells incubated for 72 hrs by crystal violet staining based assay; assay type: functional; details: MDA-MB-231, 72 h; method in brief: as §1
[16] = system: MDA-MB-231; test: Induction of apoptosis in human MDA-MB-231 cells assessed as early apoptotic cells at IC50 concentration incubated for 72 hrs by Annexin V/propidium iodide staining based flow cytometry analysis (reference value: 0.72 %); assay type: functional
[17] = system: MDA-MB-231; test: Induction of apoptosis in human MDA-MB-231 cells assessed as abnormal cell shape incubated for 72 hrs by propidium iodide staining based fluorescence microscopy analysis; assay type: functional
[18] = system: MDA-MB-231; test: Induction of autophagy in human MDA-MB-231 cells at IC50 concentration incubated for 72 hrs by acridine orange staining based flow cytometry analysis; assay type: functional, cell-based
[19] = system: U-251; test: Antiproliferative activity against human U-251 cells assessed as reduction in cell viability by measuring number of adherent cells incubated for 72 hrs by crystal violet staining based assay; assay type: functional; details: U-251, 72 h; method in brief: as §1
[20] = system: MDA-MB-231; test: Induction of ROS production in human MDA-MB-231 cells assessed as oxidative burst incubated for 72 hrs by DHR staining based flow cytometry analysis; assay type: functional, cell-based; method in brief: as §3
[21] = system: MDA-MB-231; test: Antiproliferative activity against human MDA-MB-231 cells assessed as reduction in cell viability at IC50 concentration incubated for 72 hrs in presence of 3-MA by crystal violet staining based assay; assay type: functional
[22] = system: MCF7; test: Antiproliferative activity against human MCF7 cells assessed as reduction in cell viability by measuring number of adherent cells incubated for 72 hrs by crystal violet staining based assay; assay type: functional; details: MCF7, 72 h; method in brief: as §1
[23] = system: MCF7; test: Antiproliferative activity against human MCF7 cells assessed as reduction in cell viability by measuring total mitochondrial respiration incubated for 72 hrs by MTT assay; assay type: functional, cell-based; details: MCF7, 72 h; method in brief: as §1
[24] = system: MDA-MB-231; test: Antiproliferative activity against human MDA-MB-231 cells assessed as reduction in cell viability at IC50 concentration incubated for 72 hrs in presence of chloroquine by crystal violet staining based assay; assay type: functional
[25] = system: MDA-MB-231; test: Induction of apoptosis in human MDA-MB-231 cells assessed as viable cells at IC50 concentration incubated for 72 hrs by Annexin V/propidium iodide staining based flow cytometry analysis (reference value: 95.0 %); assay type: functional
[26] = (§4) Selectivity index, ratio of IC50 for cytotoxicity against mouse Peritoneal exudate cell assessed as reduction in cell viability by measuring total mitochondrial respiration to IC50 for antiproliferative activity against human MDA-MB-231 cells assessed as reduction in cell viability by measuring total mitochondrial respiration; assay type: toxicity, cell-based; details: mouse peritoneal exudate cells versus human MDA-MB-231 cells, read-out: Ratio IC50
Method in brief: (§5)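 Selectivity index is the IC50 in normal mouse peritoneal exudate cells divided by the IC50 in MDA-MB-231. Both IC50s come from 72 h dose-range treatment, read by the same assay: CV (adherent cells) or MTT (mitochondrial respiration).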

[27] = as §4, with “number of adherent cells” for “total mitochondrial respiration”; assay type: toxicity, cell-based; details: mouse peritoneal exudate cells versus human MDA-MB-231 cells, read-out: Ratio IC50; method in brief: as §5

IC50 [1] [µM] | IC50 [6] [µM] | IC50 [12] [µM] | IC50 [14] [µM] | IC50 [15] [µM] | IC50 [19] [µM] | Structure (SMILES) | IC50 at 72 h [2] [µM] | IC50 at 72 h [3] [µM] | Activity [4] | Activity [5] [%] | Activity [7] | Activity [8] [%] | Activity [9] | Activity [10] | Activity [11] | Activity [13] | Activity [16] [%] | Activity [17] | Activity [18] | Activity [20] | also measured
38.9 | 22.2 | 19.1 | 19.2 | 22 | 23.4 | O=C(c1ccc(OCCN2CCCCC2)cc1)c1c(-c2ccc(O)cc2)sc2cc(O)ccc12 [RALOXIFENE] | 20.4 | 18.3 | Active | 11.5 | Active | 0.93 | Active | Active | Active | Active | 20.6 | Active | Active | Active | Activity [21]: Active; IC50 [22]: 21.4 µM; IC50 [23]: 16.8 µM; Activity [24]: Active; Activity [25]: 67%
> 100 | 6.3 | 1.6 | 2.2 | 1.5 | 2.6 | COc1ccc(-c2sc3cc(OC)ccc3c2C(=O)c2ccc(OCc3ccnc(-c4ccccn4)c3)cc2)cc1 | 18.9 | 15.4 | Active | 23.3 | Active | 1.01 | Active | Active | Active | Active | 29.3 | Active | Active | Active | selectivity ratio [26]: 9.5; selectivity ratio [27]: 12.6; Activity [21]: Active; IC50 [22]: 2.4 µM; IC50 [23]: 2.15 µM; Activity [24]: Active; Activity [25]: 46.4%
